Data set [1] deals with RPMI-8226. Put plainly: cells. Format: cell-based. The settings on record: Homo sapiens, RPMI-8226, read-out: Antiproliferative effect IC50, RPMI-8226.
Data set [2] relates to MDA-MB-231. Put plainly: cells. The settings on record: Homo sapiens, MDA-MB-231, read-out: Antiproliferative effect IC50, MDA-MB-231. The class given is cell-based.
Data set [3] addresses JAK1 (Homo sapiens, UniProt P23458). The data set can be described thus: Kinase inhibition assay. The class given is biochemical.
Data set [4] addresses T1, HDAC6 (Homo sapiens, UniProt Q9UBN7).
T1 sequence (Q9UBN7 1-1215): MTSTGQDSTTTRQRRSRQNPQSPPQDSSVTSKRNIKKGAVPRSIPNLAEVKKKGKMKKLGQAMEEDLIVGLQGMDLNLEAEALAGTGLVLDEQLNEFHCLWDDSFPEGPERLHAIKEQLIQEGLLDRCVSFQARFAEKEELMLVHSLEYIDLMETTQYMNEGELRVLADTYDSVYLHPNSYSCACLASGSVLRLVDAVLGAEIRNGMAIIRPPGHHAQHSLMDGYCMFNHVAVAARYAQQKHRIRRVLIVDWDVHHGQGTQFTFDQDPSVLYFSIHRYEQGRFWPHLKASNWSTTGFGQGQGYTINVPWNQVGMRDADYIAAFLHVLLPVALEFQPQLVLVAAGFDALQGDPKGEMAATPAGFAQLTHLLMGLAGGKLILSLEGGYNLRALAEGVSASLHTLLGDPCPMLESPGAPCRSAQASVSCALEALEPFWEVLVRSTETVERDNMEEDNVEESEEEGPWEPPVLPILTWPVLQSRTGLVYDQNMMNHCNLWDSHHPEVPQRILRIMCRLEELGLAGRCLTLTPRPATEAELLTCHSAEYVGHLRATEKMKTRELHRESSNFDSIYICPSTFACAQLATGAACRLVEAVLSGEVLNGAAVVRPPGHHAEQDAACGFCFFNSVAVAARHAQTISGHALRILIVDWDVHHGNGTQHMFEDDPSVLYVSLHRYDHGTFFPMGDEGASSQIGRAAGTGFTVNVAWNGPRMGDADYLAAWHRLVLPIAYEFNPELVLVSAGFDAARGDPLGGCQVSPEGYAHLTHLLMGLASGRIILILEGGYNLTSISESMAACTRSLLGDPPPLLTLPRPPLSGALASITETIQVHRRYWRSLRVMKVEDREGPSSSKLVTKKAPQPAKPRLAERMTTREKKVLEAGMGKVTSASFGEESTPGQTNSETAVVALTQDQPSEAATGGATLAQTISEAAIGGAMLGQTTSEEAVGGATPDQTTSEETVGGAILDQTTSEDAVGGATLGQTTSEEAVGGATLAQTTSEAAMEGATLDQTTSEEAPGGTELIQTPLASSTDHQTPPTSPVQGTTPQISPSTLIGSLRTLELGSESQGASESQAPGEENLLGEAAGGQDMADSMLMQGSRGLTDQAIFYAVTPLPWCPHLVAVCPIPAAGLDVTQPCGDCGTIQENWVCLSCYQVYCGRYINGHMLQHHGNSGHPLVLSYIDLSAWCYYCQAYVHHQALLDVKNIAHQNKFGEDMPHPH
Put plainly: In vitro HDAC enzyme assay. The class given is biochemical.

Data set [5] in a line: Microsomal stability assay. The class given is in vitro ADME. The note with it: human, human liver microsomes, pH 7.4. The method, boiled down:
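Human liver microsomes at 0.8 mg/mL, with magnesium chloride and potassium phosphate buffer (pH 7.4), incubated with test compound at 0.5 μM. Mix prewarmed 5 min at 37 °C, then started with NADPH. Stopped at 0, 5, 10, 15, 30, 60 or 90 min with ice-cold ethyl acetate, spun 4000 rpm for 10 min at 4 °C. Supernatant analysed by LC-MS/MS and half-life determined.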
(In general: Liver microsomes are vesicles of endoplasmic reticulum, rich in cytochrome P450 enzymes.)

Chain of JAK1 (P23458 whole entry): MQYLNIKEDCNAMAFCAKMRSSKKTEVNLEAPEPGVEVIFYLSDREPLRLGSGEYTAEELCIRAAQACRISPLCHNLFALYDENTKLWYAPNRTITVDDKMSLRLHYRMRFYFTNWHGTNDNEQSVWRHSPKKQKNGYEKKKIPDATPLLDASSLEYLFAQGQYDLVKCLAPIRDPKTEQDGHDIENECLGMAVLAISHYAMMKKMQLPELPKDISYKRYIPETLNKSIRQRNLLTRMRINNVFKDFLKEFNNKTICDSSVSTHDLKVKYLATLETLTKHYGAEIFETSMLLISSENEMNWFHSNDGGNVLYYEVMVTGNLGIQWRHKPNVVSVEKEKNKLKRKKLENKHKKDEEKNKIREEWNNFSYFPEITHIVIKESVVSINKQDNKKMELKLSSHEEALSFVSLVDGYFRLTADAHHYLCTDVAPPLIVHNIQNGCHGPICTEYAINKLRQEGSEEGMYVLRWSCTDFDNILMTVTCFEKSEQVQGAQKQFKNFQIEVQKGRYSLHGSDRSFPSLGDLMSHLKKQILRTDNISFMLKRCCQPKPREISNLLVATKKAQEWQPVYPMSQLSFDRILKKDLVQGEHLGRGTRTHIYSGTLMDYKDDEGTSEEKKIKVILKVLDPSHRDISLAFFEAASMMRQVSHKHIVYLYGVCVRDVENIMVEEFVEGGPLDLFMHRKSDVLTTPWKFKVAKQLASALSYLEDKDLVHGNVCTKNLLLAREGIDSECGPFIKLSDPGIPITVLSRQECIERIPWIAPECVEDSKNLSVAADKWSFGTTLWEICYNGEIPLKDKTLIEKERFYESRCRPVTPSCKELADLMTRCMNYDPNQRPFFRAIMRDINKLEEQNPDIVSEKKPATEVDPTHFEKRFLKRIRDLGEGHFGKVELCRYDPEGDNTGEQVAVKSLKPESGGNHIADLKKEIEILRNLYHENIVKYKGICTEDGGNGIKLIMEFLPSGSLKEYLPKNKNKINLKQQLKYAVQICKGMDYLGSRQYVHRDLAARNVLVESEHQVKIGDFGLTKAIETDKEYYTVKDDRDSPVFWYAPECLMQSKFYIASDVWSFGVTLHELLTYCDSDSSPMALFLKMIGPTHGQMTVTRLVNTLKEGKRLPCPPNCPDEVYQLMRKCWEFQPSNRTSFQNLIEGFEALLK

For the compound `O=C(NO)c1ccc(CNc2nc3cccc(-c4ccccc4)n3n2)cc1` [Compound 16a, N-hydroxy-4-(((5-phenyl-[1,2, 4]triazolo[1,5-a]pyridin-2-yl)amino)methyl)benzamide], the IC50 (commonly the concentration needed to halve the response being measured) in data set [1] worked out at 460 ± 30 nM; in data set [2], 900 ± 30 nM; in data set [3], 320 ± 18 nM; in data set [4], 9.5 ± 0.72 nM.
On the same counts, the results for `COc1ccc(-c2cccc3nc(NCc4ccc(C(=O)NO)cc4)nn23)cc1` [Compound 16b, N-hydroxy-4-(((5–(4-methoxyphenyl)-[1,2, 4]triazolo[1,5-a]pyridin-2-yl)amino)methyl)benzamide] are 290 ± 10 nM, 840 ± 40 nM, 146 ± 8.5 nM and 8.75 ± 0.46 nM.
On the same counts, the results for `COc1cccc(-c2cccc3nc(NCc4ccc(C(=O)NO)cc4)nn23)c1` [Compound 16c, N-hydroxy-4-(((5–(3-methoxyphenyl)-[1,2, 4]triazolo[1,5-a]pyridin-2-yl)amino)methyl)benzamide] are 310 ± 20 nM, 950 ± 20 nM, 190 ± 10 nM and 8.4 ± 0.39 nM.
Consider `COc1ccccc1-c1cccc2nc(NCc3ccc(C(=O)NO)cc3)nn12` [Compound 16d, N-hydroxy-4-(((5–(2-methoxyphenyl)-[1,2, 4]triazolo[1,5-a]pyridin-2-yl)amino)methyl)benzamide], for which the IC50 in data set [3] is 750 ± 30 nM; in data set [4], 10.2 ± 0.8 nM.
On the same counts, the results for `Cc1ccc(-c2cccc3nc(NCc4ccc(C(=O)NO)cc4)nn23)cc1` [Compound 16e, N-hydroxy-4-(((5-(p-tolyl)-[1,2, 4]triazolo[1,5-a]pyridin-2-yl)amino)methyl)benzamide] are 304 ± 16 nM and 11 ± 0.7 nM.
Take `Cc1cccc(-c2cccc3nc(NCc4ccc(C(=O)NO)cc4)nn23)c1` [Compound 16f, N-hydroxy-4-(((5-(m-tolyl)-[1,2, 4]triazolo[1,5-a]pyridin-2-yl)amino)methyl)benzamide]: the IC50 worked out at 315 ± 15 nM in data set [3] and 13.7 ± 0.88 nM in data set [4].
On the same counts, the results for `Cc1ccccc1-c1cccc2nc(NCc3ccc(C(=O)NO)cc3)nn12` [Compound 16g, N-hydroxy-4-(((5-(o-tolyl)-[1,2, 4]triazolo[1,5-a]pyridin-2-yl)amino)methyl)benzamide] are 550 ± 32 nM and 16 ± 1.1 nM.
On the same counts, the results for `O=C(NO)c1ccc(CNc2nc3cccc(-c4cccc(Cl)c4)n3n2)cc1` [Compound 16h, 4-(((5–(3-chlorophenyl)-[1,2, 4]triazolo[1,5-a]pyridin-2-yl)amino)methyl)-N-hydroxybenzamide] are 365 ± 25 nM and 9.65 ± 0.23 nM.
On the same counts, the results for `O=C(NO)c1ccc(CNc2nc3cccc(-c4ccccc4Cl)n3n2)cc1` [Compound 16i, 4-(((5–(2-chlorophenyl)-[1,2, 4]triazolo[1,5-a]pyridin-2-yl)amino)methyl)-N-hydroxybenzamide] are 400 ± 28 nM and 12.2 ± 0.3 nM.
For `O=C(NO)c1ccc(CNc2nc3cccc(-c4ccc(F)cc4)n3n2)cc1` [Compound 16j, 4-(((5–(4-fluorophenyl)-[1,2, 4]triazolo[1,5-a]pyridin-2-yl)amino)methyl)-N-hydroxybenzamide], the IC50 in data set [1] is 280 ± 60 nM; in data set [2], 880 ± 60 nM; in data set [3], 295 ± 16 nM; in data set [4], 8.9 ± 0.16 nM.
As to `O=C(NO)c1ccc(CNc2nc3cccc(-c4ccc(Cl)c(Cl)c4)n3n2)cc1` [Compound 16k, 4-(((5–(3,4-dichlorophenyl)-[1,2, 4]triazolo[1,5-a]pyridin-2-yl)amino)methyl)-N-hydroxybenzamide], the IC50 in data set [3] came to 390 ± 24 nM; in data set [4], 6.15 ± 0.12 nM.
On the same counts, the results for `O=C(NO)c1ccc(CNc2nc3cccc(-c4ccc(C(F)(F)F)cc4)n3n2)cc1` [Compound 16l, N-hydroxy-4-(((5–(4-(trifluoromethyl)phenyl)-[1,2, 4]triazolo[1,5-a]pyridin-2-yl)amino)methyl)benzamide] are 460 ± 8 nM and 11.4 ± 0.88 nM.
On the same counts, the results for `O=C(NO)c1ccc(CNc2nc3cccc(-c4cc(C(F)(F)F)cc(C(F)(F)F)c4)n3n2)cc1` [Compound 16m, 4-(((5–(3,5-bis(trifluoromethyl)phenyl)-[1,2, 4]triazolo[1,5-a]pyridin-2-yl)amino)methyl)-N-hydroxybenzamide] are 685 ± 50 nM and 20.5 ± 0.78 nM.
For `O=C(Nc1nc2cccc(-c3ccc(CN4CCS(=O)(=O)CC4)cc3)n2n1)C1CC1` [Filgotinib, reference compound], the IC50 in data set [1] was determined as 17500 ± 1000 nM; in data set [2], 27200 ± 1500 nM.
As for `O=C(CCCCCCC(=O)Nc1ccccc1)NO` [SAHA, vorinostat, reference compound], in data set [5], the half-life (commonly the time needed for the level to fall by half in the phase considered) at 0.5 μM is 6.8 h.

Source of the values: paper PMC11463018 (Journal of Enzyme Inhibition and Medicinal Chemistry, 2024).
